Measured values from different studies.
Cell line: HeLa
Observed: cell growth or viability

SMILES | test | setting | IC50
COc1ccc2oc(C(=O)c3ccccc3)cc2c1-c1ccccc1 |  |  | > 50 µM
COC(=O)CN=c1scc(-c2ccccc2)n1-c1ccccc1[N+](=O)[O-] | MTT | 72 h | 6.02 µM
CC1(C)SC2C(NC(=O)C(NC(=O)C3=C(O)CN(c4ccccc4)C3=O)c3ccccc3)C(=O)N2C1C(=O)O (centres unmarked) | ATP luminescence | 48 h | 87 µg/mL
CCOC(=O)C#CC#CC(=O)OCC | MTT | 24 h | 13.2 µg/mL
CC1(C)SC2C(NC(=O)C(NC(=O)C3=C(O)C(Cc4ccsc4)NC3=O)c3ccccc3)C(=O)N2C1C(=O)O (centres unmarked) | ATP luminescence | 48 h | 58.9 µg/mL
C#CCOc1cc(C(=O)Nc2cc(OCCCN)c3ccccc3n2)nc(C(=O)Nc2cc(OCCCN)c3ccccc3n2)c1 | ATP luminescence | 72 h | 3.6 µM
c1cnc2c(c1)ccc1cccnc12 | MTT | 48 h | > 50 µM
COc1cc(OC)c2c(=O)cc(-c3ccccc3Br)oc2c1-c1c(OC)cc(OC)c2c(=O)cc(-c3ccccc3Br)oc12 | MTT | 48 h | 10.4 µM
COc1cccc2c1C(=O)c1c(O)c3c(c(O)c1C2=O)C[C@@](O)(C(=O)CO)C[C@@H]3O[C@H]1C[C@H](N)[C@H](O)[C@H](C)O1 | MTT | 48 h | 0.18 µM
COc1cc(OC)c2c(=O)cc(-c3cccc(Br)c3)oc2c1 | MTT | 48 h | 72 µM
COc1ccc(C(=O)c2cc3c(-c4ccccc4)c(OC)ccc3o2)cc1 |  |  | 1.3 µM
C[C@@H](O)C(=O)CCCCCCC(=O)Nc1ccccc1 | XTT |  | > 50 µM
CC1NC(=O)C(C(=O)NC(C(=O)NC2C(=O)N3C2SC(C)(C)C3C(=O)O)c2ccccc2)=C1O (centres unmarked) | ATP luminescence | 48 h | 106 µg/mL
c1ccc(-c2ccccn2)nc1 | MTT | 48 h | > 50 µM
COc1ccc(C(=O)c2cc3c(-c4ccccc4)c(O)ccc3o2)cc1 |  |  | 0.51 µM
C=CCNC1=C2C[C@@H](C)C[C@H](OC)[C@H](O)[C@@H](C)/C=C(\C)[C@H](OC(N)=O)[C@@H](OC)/C=C\C=C(/C)C(=O)NC(=CC1=O)C2=O | MTT |  | 0.159 µM
Cc1c(O)c(=O)ccn1-c1cccc(C(=O)O)c1 | MTT | 72 h | 600 µM
NCCOc1cc(NC(=O)c2cc(OCc3c[nH]nn3)cc(C(=O)Nc3cc(OCCN)c4ccccc4n3)n2)nc2ccccc12 | ATP luminescence | 72 h | 7.7 µM
COc1ccnc(-c2cc(OC)ccn2)c1 | MTT | 48 h | > 50 µM
NCCCOc1cc(NC(=O)c2cc(OCCN)cc(C(=O)Nc3cc(OCCCN)c4ccccc4n3)n2)nc2ccccc12 | ATP luminescence | 72 h | 13.7 µM
Brc1ccc(C#CC#Cc2ccc(Br)cc2)cc1 | MTT | 24 h | 16.3 µg/mL
CC1(C)SC2C(NC(=O)C(NC(=O)C3=C(O)C4(CC4)NC3=O)c3ccccc3)C(=O)N2C1C(=O)O (centres unmarked) | ATP luminescence | 48 h | 103 µg/mL

SMILES | test | setting | IC50
COc1cccc(-c2cccc(NC(=O)CCc3cccc4c3B(O)OC4)c2)c1 | ATP luminescence | 72 h | 1.05 µM
CN(C)CCOc1cc(NC(=O)c2cc(Cl)cc(C(=O)Nc3cc(OCCN(C)C)c4ccccc4n3)n2)nc2ccccc12 | ATP luminescence | 72 h | 3.2 µM
COc1cccc2c1C(=O)c1c(O)c3c(c(O)c1C2=O)C[C@@](O)(C(=O)CO)C[C@@H]3O[C@H]1C[C@H](N)[C@H](O)[C@H](C)O1 | MTT | 24 h | 1.71 µg/mL
COc1ccc(-c2cc(=O)c3c(OC)cc(OC)c(-c4c(OC)cc(OC)c5c(=O)cc(-c6ccc(OC)cc6)oc45)c3o2)cc1 | MTT | 48 h | 39.5 µM
CC1(C)SC2C(NC(=O)C(NC(=O)C3=C(O)C(Cc4ccc(O)cc4)NC3=O)c3ccccc3)C(=O)N2C1C(=O)O (centres unmarked) | ATP luminescence | 48 h | 93.5 µg/mL
COc1cc(OC)c2c(=O)cc(-c3ccccc3)oc2c1 | MTT | 48 h | 73.7 µM
C#CCOc1cc(C(=O)Nc2cc(OCCN)c3ccccc3n2)nc(C(=O)Nc2cc(OCCN)c3ccccc3n2)c1 | ATP luminescence | 72 h | 5.2 µM
COc1ccc(C(=O)O[C@@H]2CN3Cc4c(cc5c(c4OC)OCO5)[C@@]24C=C[C@H](OC)C[C@@H]34)cc1OC | WST-1 | 48 h | 4.8 µM
CC(=O)c1ccc(-c2cccc(NC(=O)CCc3cccc4c3B(O)OC4)c2)cc1 | ATP luminescence | 72 h | 0.858 µM
C(C#Cc1ccccc1)#Cc1ccccc1 | MTT | 24 h | 3.77 µg/mL
O=C(c1ccccc1)c1cc2c(-c3ccccc3)c(O)ccc2o1 |  |  | 35 µM
COc1cc(C)c(-c2c(C)cc(OC)c3c(=O)cc(-c4cccc(Br)c4)oc23)c2oc(-c3cccc(Br)c3)cc(=O)c12 | MTT | 48 h | > 100 µM
CCCC(O)C#CC#CC(O)CCC (centres unmarked) | MTT | 24 h | 19.3 µg/mL
COc1cc(C)cc2oc(-c3ccccc3)cc(=O)c12 | MTT | 48 h | 82.5 µM
CCOc1cc(OCC)cc(C(=O)O[C@@H]2CN3Cc4c(cc5c(c4OC)OCO5)[C@@]24C=C[C@H](OC)C[C@@H]34)c1 | WST-1 | 48 h | 5 µM
O=c1[nH]cc(F)c(=O)[nH]1 |  | 72 h | 0.54 µM
C[C@H](O)C(=O)CCCCCCC(=O)Nc1cccc(-c2cn(-c3ccccc3)nn2)c1 | XTT |  | 115 µM
CC1(C)S[C@@H]2[C@H](NC(=O)C(C(=O)O)c3ccccc3)C(=O)N2[C@H]1C(=O)O (some centres unmarked) | ATP luminescence | 48 h | 76.2 µg/mL
COc1cc(C)cc2oc(-c3ccc(C(F)(F)F)cc3)cc(=O)c12 | MTT | 48 h | > 100 µM
NCCOc1cc(NC(=O)c2cccc(C(=O)Nc3cc(OCCN)c4ccccc4n3)n2)nc2ccccc12 | ATP luminescence | 72 h | 1.2 µM
COc1cc(OC)c2c(=O)cc(-c3ccc(Br)cc3)oc2c1 | MTT | 48 h | 85.8 µM
COc1cccc2c1C(=O)c1c(O)c3c(c(O)c1C2=O)C[C@@](O)(C(=O)CO)C[C@@H]3O[C@H]1C[C@H](N)[C@H](O)[C@H](C)O1 | SRB |  | 0.46 µM
